Experimental data from ChEMBL document CHEMBL1914423, “New imidazo[2,1-b]thiazole derivatives: synthesis, in vitro anticancer evaluation, and in silico studies” (Eur J Med Chem, 2011).

Each molecule was assayed on CCRF-CEM (assay: Anticancer activity against human CCRF-CEM cells assessed as cell growth at 10^-5 M after 48 hrs by SRB assay). Details: read-out: Activity.
Format: functional
Method in brief: (§1)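 NCI-60 single-dose screen at one concentration. Cells grown in RPMI 1640 with 5% FBS and 2 mM L-glutamine, plated at 5000–40,000 cells/well, and pre-incubated 24 h at 37 °C in 5% CO2 before DMSO-dissolved drug was added. Cells fixed with TCA, SRB-stained, absorbance read at 515 nm. Percent growth calculated against time-zero and untreated control plates.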
`COc1cccc(-c2nc3sccn3c2-c2ccnc(NCCNC(=O)c3cc(N4CCOCC4)cc(C(F)(F)F)c3)n2)c1` gave a growth at 10 µM of 49.4%.

What follows are molecules tested on RPMI-8226 (assay: Anticancer activity against human RPMI8226 cells assessed as cell growth at 10^-5 M after 48 hrs by SRB assay). Details: RPMI-8226, 48 h, read-out: Activity.
Format: functional
Molecule `COc1cccc(-c2nc3sccn3c2-c2ccnc(NCCNC(=O)c3cc(N4CCOCC4)cc(C(F)(F)F)c3)n2)c1` has a growth at 10 µM of 39.1%.

Each molecule was assayed on EKVX (assay: Anticancer activity against human EKVX cells assessed as cell growth at 10^-5 M after 48 hrs by SRB assay). Details: read-out: Activity.
Format: functional
Method in brief: as §1
Molecule `COc1cccc(-c2nc3sccn3c2-c2ccnc(NCCNC(=O)c3cc(N4CCOCC4)cc(C(F)(F)F)c3)n2)c1` has a growth at 10 µM of 84.8%.

These molecules were tested on HOP-62 (assay: Anticancer activity against human HOP62 cells assessed as cell growth at 10^-5 M after 48 hrs by SRB assay). Details: HOP-62, 48 h, read-out: Activity.
Format: functional
Method in brief: as §1
For `COc1cccc(-c2nc3sccn3c2-c2ccnc(NCCNC(=O)c3cc(N4CCOCC4)cc(C(F)(F)F)c3)n2)c1`, the growth at 10 µM was 112%.

The molecules below were run on HOP-92 (assay: Anticancer activity against human HOP92 cells assessed as cell growth at 10^-5 M after 48 hrs by SRB assay). Details: HOP-92, 48 h, read-out: Activity.
Format: functional
Method in brief: as §1
`COc1cccc(-c2nc3sccn3c2-c2ccnc(NCCNC(=O)c3cc(N4CCOCC4)cc(C(F)(F)F)c3)n2)c1` showed a growth at 10 µM of 59.1%.

Each molecule was assayed on NCI-H226 (assay: Anticancer activity against human NCI-H226 cells assessed as cell growth at 10^-5 M after 48 hrs by SRB assay). Details: NCI-H226, 48 h, read-out: Activity.
Format: functional
Molecule `COc1cccc(-c2nc3sccn3c2-c2ccnc(NCCNC(=O)c3cc(N4CCOCC4)cc(C(F)(F)F)c3)n2)c1` has a growth at 10 µM of 104%.

What follows are molecules tested on NCI-H23 (assay: Anticancer activity against human NCI-H23 cells assessed as cell growth at 10^-5 M after 48 hrs by SRB assay). Details: NCI-H23, 48 h, read-out: Activity.
Format: functional
For `COc1cccc(-c2nc3sccn3c2-c2ccnc(NCCNC(=O)c3cc(N4CCOCC4)cc(C(F)(F)F)c3)n2)c1`, the growth at 10 µM was 110%.

These molecules were tested on NCI-H322M (assay: Anticancer activity against human NCI-H322M cells assessed as cell growth at 10^-5 M after 48 hrs by SRB assay). Details: read-out: Activity.
Format: functional
In the case of `COc1cccc(-c2nc3sccn3c2-c2ccnc(NCCNC(=O)c3cc(N4CCOCC4)cc(C(F)(F)F)c3)n2)c1`, the growth at 10 µM is reported as 96.6%.

These molecules were tested on NCI-H522 (assay: Anticancer activity against human NCI-H522 cells assessed as cell growth at 10^-5 M after 48 hrs by SRB assay). Details: NCI-H522, 48 h, read-out: Activity.
Format: functional
For `COc1cccc(-c2nc3sccn3c2-c2ccnc(NCCNC(=O)c3cc(N4CCOCC4)cc(C(F)(F)F)c3)n2)c1`, the growth at 10 µM was 69.5%.

These molecules were tested on HCT-116 (assay: Anticancer activity against human HCT116 cells assessed as cell growth at 10^-5 M after 48 hrs by SRB assay). Details: HCT-116, 48 h, read-out: Activity.
Format: functional
Method in brief: as §1
For `COc1cccc(-c2nc3sccn3c2-c2ccnc(NCCNC(=O)c3cc(N4CCOCC4)cc(C(F)(F)F)c3)n2)c1`, the growth at 10 µM was 75.6%.

What follows are molecules tested on HCT-15 (assay: Anticancer activity against human HCT15 cells assessed as cell growth at 10^-5 M after 48 hrs by SRB assay). Details: HCT-15, 48 h, read-out: Activity.
Format: functional
Method in brief: as §1
With `COc1cccc(-c2nc3sccn3c2-c2ccnc(NCCNC(=O)c3cc(N4CCOCC4)cc(C(F)(F)F)c3)n2)c1` the growth at 10 µM was 88.5%.

What follows are molecules tested on HT-29 (assay: Anticancer activity against human HT-29 cells assessed as cell growth at 10^-5 M after 48 hrs by SRB assay). Details: HT-29, 48 h, read-out: Activity.
Format: functional
Method in brief: as §1
Molecule `COc1cccc(-c2nc3sccn3c2-c2ccnc(NCCNC(=O)c3cc(N4CCOCC4)cc(C(F)(F)F)c3)n2)c1` has a growth at 10 µM of 58.5%.

What follows are molecules tested on KM12 (assay: Anticancer activity against human KM12 cells assessed as cell growth at 10^-5 M after 48 hrs by SRB assay). Details: KM12, 48 h, read-out: Activity.
Format: functional
Method in brief: as §1
`COc1cccc(-c2nc3sccn3c2-c2ccnc(NCCNC(=O)c3cc(N4CCOCC4)cc(C(F)(F)F)c3)n2)c1` showed a growth at 10 µM of 83.2%.

These molecules were tested on SF-268 (assay: Anticancer activity against human SF268 cells assessed as cell growth at 10^-5 M after 48 hrs by SRB assay). Details: SF-268, 48 h, read-out: Activity.
Format: functional
In the case of `COc1cccc(-c2nc3sccn3c2-c2ccnc(NCCNC(=O)c3cc(N4CCOCC4)cc(C(F)(F)F)c3)n2)c1`, the growth at 10 µM is reported as 85.7%.

These molecules were tested on SF-539 (assay: Anticancer activity against human SF539 cells assessed as cell growth at 10^-5 M after 48 hrs by SRB assay). Details: SF-539, 48 h, read-out: Activity.
Format: functional
Work on `COc1cccc(-c2nc3sccn3c2-c2ccnc(NCCNC(=O)c3cc(N4CCOCC4)cc(C(F)(F)F)c3)n2)c1` yielded a growth at 10 µM of 101%.

The molecules below were run on SNB-75 (assay: Anticancer activity against human SNB75 cells assessed as cell growth at 10^-5 M after 48 hrs by SRB assay). Details: SNB-75, 48 h, read-out: Activity.
Format: functional
Method in brief: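 NCI-60 single-dose screen: cells in RPMI 1640 with 5% FBS and 2 mM L-glutamine, plated at 5000–40,000 cells/well by doubling time, and preincubated 24 h at 37 °C. Compound given at one concentration from DMSO stock. Cells TCA-fixed and SRB-stained, absorbance at 515 nm. Percent growth relative to time-zero and untreated controls; inhibition % = 100 − growth %.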
With `COc1cccc(-c2nc3sccn3c2-c2ccnc(NCCNC(=O)c3cc(N4CCOCC4)cc(C(F)(F)F)c3)n2)c1` the growth at 10 µM was 72.2%.
